CSN inh: CSN deneddylation inhibition | Q92905 | Purified CSN, SCF-Nedd8-OG deneddylation, fluorescence polarization | inhibition, % at 12.5 µM | 360,000 compounds, 0.38% hits | AID 651999;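 active means pattern-corrected inhibition above about 35%, with an unprinted fluorescence ratio check between 0.5 and 1.5, limit read from the data, passing the limit was not always enough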;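 further: 0% = enzyme with substrate and 100% = substrate without enzyme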
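test system = HEK293T-derived human Csn5 enzyme | amount = 0.24 nM Csn5 enzyme, final concentration | medium = Tris/NaCl/DTT buffer, pH 7.5 | schedule = 90 min reaction at room temperature | signal = FP | evaluation = inhibition of Csn5 cleavage, % | compound dosing = single dose of 12.5 µM compound with 0.25% DMSO | probe or stimulus = 10 nM SCFSkp2-Nedd8OG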
HNF4A DNA FP: change in binding of human HNF4 alpha to DNA | HNF4a-FITC DNA binding, fluorescence polarization, 1 h | activity change, % at 10 µM | 360,000 compounds, 0.3% hits | AID 1224865; in the data active means activity change above about 30%, passing the limit was not always enough
TPT1 inh: inhibitors of Candida albicans tRNA 2'-phosphotransferase TPT1; inhibition, % at 5 µM; recombinant caTPT1, FP RNA substrate dephosphorylation; 300,000 compounds, 0.81% hits;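 active means inhibition above the mean of all tested compounds plus 3 SD, set per screening campaign, cut at about 24% in these data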;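 further: plate controls were DMSO alone for no effect and ferristatin control at 100 nM for full effect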
ATG4B inh: ATG4B (human) cysteine protease inhibition. 340,000 compounds, 0.51% hits. inhibition, % at 8.33 µM. ATG4B cleavage of LC3-PLA2, NBD-HPC fluorescence, 1 h. Q9Y4P1
SENP1 FRET inh: inhibitors of human SENP1 SUMO protease catalytic domain; recombinant SENP1 catalytic domain, CyPet-SUMO1-YPet FRET cleavage; inhibition, % at 10 µM; 360,000 compounds, 0.21% hits; AID 624204;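 active means inhibition at least 30% at 10 µM, raw YFP signal under a set limit, fluorescence ratio 0.5 to 1.5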;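 further: 0% = enzyme with DMSO and 100% = no enzyme wells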
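material = recombinant human SENP1 catalytic domain, His6-tagged | quantity = 20 pM enzyme | reagent = 25 nM SUMO1 FRET substrate | compound dosing = 10 µM single point, 0.5% DMSO | timing = 50 min enzyme reaction, room temperature, light-protected | detection = FRET, CFP and YFP emission | control set = no-enzyme low, enzyme-DMSO high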
Rpn11 inh: blocks the human proteasome subunit Rpn11; O00487; human 26S proteasome, Ub4-pepOG fluorescence polarization; 20S core pre-blocked with epoxomicin; inhibition, % at 20 µM; 360,000 compounds, 0.59% hits;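 active means inhibition at 20 µM, scaled to each plate's controls, above about 33%, limit read from the data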
Rpn11 confirm: Rpn11 inhibition confirmation, single concentration; inhibition, % at 20 µM; 1,900 compounds, 29% hits; purified human 26S proteasome, Ub4-pepOG fluorescence polarization; proteasome pretreated with epoxomicin; shares compounds with Rpn11 inh
MMP-2 counter: counter-screen for RPN11 inhibitors: inhibition of human MMP-2. shares compounds with Rpn11 inh. recombinant MMP-2, FRET peptide cleavage fluorescence. inhibition, % at 20 µM. 1,900 compounds, 4% hits;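 further: human MMP-2 activated beforehand with APMA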
Target sequence (P08253 whole entry, looked up): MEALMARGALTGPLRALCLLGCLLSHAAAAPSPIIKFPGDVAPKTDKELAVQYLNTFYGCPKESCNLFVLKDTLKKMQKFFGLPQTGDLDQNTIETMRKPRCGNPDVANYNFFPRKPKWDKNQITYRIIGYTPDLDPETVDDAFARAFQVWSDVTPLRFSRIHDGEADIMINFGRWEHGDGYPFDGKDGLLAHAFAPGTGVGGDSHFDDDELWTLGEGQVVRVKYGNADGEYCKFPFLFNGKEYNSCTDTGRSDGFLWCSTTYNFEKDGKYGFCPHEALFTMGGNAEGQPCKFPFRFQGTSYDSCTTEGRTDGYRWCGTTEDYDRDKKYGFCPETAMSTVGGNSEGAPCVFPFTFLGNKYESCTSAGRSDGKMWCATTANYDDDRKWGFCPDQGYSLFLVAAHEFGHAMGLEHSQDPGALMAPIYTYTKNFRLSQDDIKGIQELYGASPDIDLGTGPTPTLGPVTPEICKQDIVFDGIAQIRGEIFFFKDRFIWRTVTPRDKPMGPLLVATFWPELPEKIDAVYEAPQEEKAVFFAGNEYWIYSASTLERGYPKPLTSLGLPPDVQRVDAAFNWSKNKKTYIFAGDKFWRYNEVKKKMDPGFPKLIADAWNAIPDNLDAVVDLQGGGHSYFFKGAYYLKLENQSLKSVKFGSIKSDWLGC
Thrombin FP: thrombin (bovine) inhibition counter-screen; shares compounds with Rpn11 inh; bovine thrombin cleavage of Ub4-pepOG, fluorescence polarization; inhibition, % at 20 µM; 1,900 compounds, 13% hits;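 active means mean inhibition at least 40% at 20 µM, or signal 3 deviations below plate average, so some actives read negative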;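 further: plate controls were thrombin with DMSO for no effect and buffer wells lacking thrombin for full effect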
Active calls of the source: *. Shown are actives, neighbours in structure and some others; about 2% of the full set was active somewhere. Unless noted, no stated cut-off is given here; in the data, active means inhibition above about 40%; inactive means the rest.

How did Cc1cc(N2CCCC2)c(F)cc1/C=C\[N+](=O)[O-] do in these assays?
CSN inh: 31; HNF4A DNA FP: -1; ATG4B inh: 4; SENP1 FRET inh: 25; Rpn11 inh: 64*; Rpn11 confirm: 60*; MMP-2 counter: -53; Thrombin FP: 22

How did COc1ccccc1Cc1c(-c2cccc(Br)c2)nc2c(C)cc(Br)cn12 do in these assays?
CSN inh: 4; HNF4A DNA FP: 12; SENP1 FRET inh: 1; Rpn11 inh: 42*; Rpn11 confirm: 15; MMP-2 counter: -7; Thrombin FP: 20

Results for COc1cccc(/C=N/NC(=O)c2ccc([N+](=O)[O-])cc2Cl)c1O ?
CSN inh: -2; HNF4A DNA FP: 2; TPT1 inh: -1; ATG4B inh: -3; SENP1 FRET inh: 3; Rpn11 inh: -1

Results for CCOC(=O)C1CCCN(C(=O)c2ccc(C(F)(F)F)nc2C)CC1 (stereo not given) ?
CSN inh: 1; HNF4A DNA FP: -4; SENP1 FRET inh: 5; Rpn11 inh: -9

Results for O=C(NCc1cccc(F)c1)C1CCC(=O)N(CC2CCCCC2)C1 (stereo not given) ?
CSN inh: -1; HNF4A DNA FP: -1; TPT1 inh: 2; ATG4B inh: 0; SENP1 FRET inh: 1; Rpn11 inh: -10

How did CCC(C(=O)OCC(=O)N1CCN(c2ccc(OC)cc2)CC1)c1ccccc1 (stereo not given) do in these assays?
CSN inh: -4; HNF4A DNA FP: 4; ATG4B inh: -5; SENP1 FRET inh: -1; Rpn11 inh: 0

What do the screens show for `CCS(=O)(=O)Nc1cccc(-c2cn3c(n2)SCC3)c1`?
CSN inh: 6; HNF4A DNA FP: -4; TPT1 inh: 0; ATG4B inh: -4; SENP1 FRET inh: -2; Rpn11 inh: 0

What do the screens show for `Cc1nc2ccccc2c2oc(C(=O)N3CCN(C4CCCCC4)CC3)cc12`?
CSN inh: 1; HNF4A DNA FP: 0; TPT1 inh: -8; ATG4B inh: -3; SENP1 FRET inh: -22; Rpn11 inh: 3

How did COc1ccc2nc3n(c(=O)c2c1)-c1ncccc1C(=O)NC3C (stereo not given) do in these assays?
CSN inh: 1; HNF4A DNA FP: 3; SENP1 FRET inh: -1; Rpn11 inh: -4

How did CC(C)CSC1=NSC2=NC(=O)/C(=C\c3cccs3)C(=N)N12 do in these assays?
CSN inh: 5; HNF4A DNA FP: 10; TPT1 inh: 2; ATG4B inh: -1; SENP1 FRET inh: -6; Rpn11 inh: 12

Results for Cc1ccc(-c2c(C#N)c(N)n3c(nc4ccccc43)c2C#N)cc1 ?
CSN inh: 16; HNF4A DNA FP: 10; TPT1 inh: 22; ATG4B inh: -11; SENP1 FRET inh: -16; Rpn11 inh: 63*; Rpn11 confirm: 63*; MMP-2 counter: 3; Thrombin FP: 82*

How did Nc1ccc(-c2nc3ccccc3o2)cc1 do in these assays?
CSN inh: 9; HNF4A DNA FP: 4; TPT1 inh: 12; ATG4B inh: -9; SENP1 FRET inh: 20; Rpn11 inh: 41*; Rpn11 confirm: 18; MMP-2 counter: 7; Thrombin FP: 2

What do the screens show for `O=C(C[C@H]1C[C@H](C(=O)N2CCCCC2)[C@@]2(CCc3ccccc3)c3[nH]c4cc(-c5ccco5)ccc4c3CCN2C1=O)NCc1cccc(C(F)(F)F)c1`?
CSN inh: 18; HNF4A DNA FP: 20; SENP1 FRET inh: -62; Rpn11 inh: 61*; Rpn11 confirm: 11; MMP-2 counter: 5; Thrombin FP: -30

Results for Cn1cc([C@@H]2C[C@H]3CN(Cc4cccc(Cl)c4)C(=O)[C@]34CCCN24)c2ccccc21 ?
CSN inh: 13; HNF4A DNA FP: 25; TPT1 inh: 22; ATG4B inh: 18; SENP1 FRET inh: 4; Rpn11 inh: 55*; Rpn11 confirm: 53*; MMP-2 counter: -26; Thrombin FP: 65*

Screening data (PubChem BioAssay)
